# EBI2 antag – EBI2 (human) antagonism. inhibition, % at 5 µM. P32249. hit rate 0.81% among 360,000. EBI2 beta-arrestin recruitment, luminescence, 7a,25-OHC stimulated; in the data active means inhibition above about 38%;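 further: enzyme fragment complementation signal reports receptor beta-arrestin coupling in cells; 0% = agonist plus DMSO wells and 100% = wells without agonist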
# APJ antagonist – blocks the human apelin receptor APJ; hit rate 0.32% among 330,000; inhibition, % at 20 µM; CHO-K1 APJ beta-arrestin complementation, luminescence; P35414;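 active means inhibition above about 40% at 20 µM, limit read from the data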;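 further: cells challenged with 10 nM apelin-13 agonist together with compound; plate controls were apelin-13 plus DMSO wells for no effect and DMSO wells lacking apelin-13 for full effect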
# Target sequence (P35414 whole entry, looked up): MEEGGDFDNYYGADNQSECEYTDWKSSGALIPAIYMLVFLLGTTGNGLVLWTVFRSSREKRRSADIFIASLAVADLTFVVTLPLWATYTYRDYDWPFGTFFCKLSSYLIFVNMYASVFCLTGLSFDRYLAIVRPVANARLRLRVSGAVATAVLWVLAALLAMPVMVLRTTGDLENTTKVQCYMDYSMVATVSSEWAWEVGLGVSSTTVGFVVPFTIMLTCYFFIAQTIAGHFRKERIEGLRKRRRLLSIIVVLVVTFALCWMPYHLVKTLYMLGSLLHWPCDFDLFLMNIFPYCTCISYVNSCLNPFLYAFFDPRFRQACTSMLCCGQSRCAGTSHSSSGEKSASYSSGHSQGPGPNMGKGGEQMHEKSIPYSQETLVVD
# CXCR6 block – CXCR6 (human) receptor inhibition; inhibition, % at 20 µM; AID 602244; hit rate 0.36% among 360,000; O00574; CHO-K1 PathHunter CXCR6 beta-arrestin, luminescence; in the data active means inhibition above about 34%, passing the limit was not always enough;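 further: antagonist mode with CXCL16 agonist at 10 nM final; 0% = 10 nM CXCL16 with DMSO and 100% = unstimulated wells without agonist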
# CCR6 antagonist – CCR6 (human) receptor antagonism; P51684; CHO-K1 CCR6 PathHunter beta-arrestin, luminescence, CCL20-stimulated; inhibition, % at 20 µM; hit rate 0.49% among 340,000;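 active means compounds whose inhibition of the agonist-driven luminescence signal at 20 µM reaches about 50%, limit read from the data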;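 further: cells stimulated with CCL20 at 14 nM final; plate controls were DMSO with CCL20 for no effect and DMSO without agonist for full effect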
# APJ agonist – activates the human apelin receptor APJ. P35414. CHO-K1 APJ PathHunter beta-arrestin, luminescence; 0% DMSO wells, 100% apelin. activation, % at 20 µM. hit rate 0.11% among 330,000. AID 2520;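 active means activation more than six SD over the plate average, tested at 20 µM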;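 further: 0% = DMSO alone and 100% = apelin-13 at 10 nM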
#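 Assay system – PathHunter CHO-K1 APJ (AGTRL-1) beta-arrestin reporter cells · Compound – one dose, 20 µM compound, 1% DMSO · Timing – compound 90 min 25 °C, reagent 1 h · Measured by – luminescence from split beta-galactosidase complementation, Galacton Star/Emerald II substrate · Measure – beta-arrestin recruitment to APJ as agonist activity, luminescent signal · Benchmarks – DMSO vs Apelin-13 10 nM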
# B2AR ag – activates human beta-2 adrenergic receptor causing internalization; AID 504454; P07550; response, % (concentration not given with the values); Am2.2-beta2AR cells, FAP receptor internalization, flow cytometry; hit rate 0.43% among 340,000;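 active means response above a set limit, near 3 SD of response in nonfluorescent compounds, cut at about 42% in these data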
# The depositor's hits bear a star; x = not tested or not shown. Sampled rows, rich in hits. Any-hit rate of the full collection: about 1.8%.
SMILES,EBI2 antag,APJ antagonist,CXCR6 block,CCR6 antagonist,APJ agonist,B2AR ag
COc1ccc(-n2c(O)c(/C=N/Nc3nc(C)cc(C)n3)c3ccccc3c2=O)cc1OC,2.0,21.9,36.9*,72.9*,-3.2,-2.5
COc1ccc(N2CCN(S(=O)(=O)c3cc(C)ccc3OC)CC2)cc1,0.6,-17.8,-0.8,5.7,-0.5,-1.8
Cc1ccc2nc3cc([N+](=O)[O-])cc([N+](=O)[O-])c3cc2c1,53.4*,x,22.9,49.6,x,58.7*
Cc1cc(/C=N\NC(=O)CC(=O)NC2CCCCC2)c(C)n1-c1ccc(Cl)c(Cl)c1,4.9,-2.0,-6.3,-7.8,-4.6,55.6*
CCCN1C(=O)/C(=C2\SC(=S)N(c3c(C)n(C)n(-c4ccccc4)c3=O)C2=O)c2ccccc21,x,-2.2,x,50.9*,1.3,x
COc1cc(C2Nc3cc(C)c(C)cc3NC3=C2C(=O)CC(C)(C)C3)ccc1OC(C)=O (centres undefined),1.0,-21.3,2.0,2.8,-0.6,0.7
CCN1C/C(=C/c2ccc(OC)c(O)c2)C(=O)/C(=C/c2ccc(OC)c(O)c2)C1,-10.3,19.4,-0.8,12.8,-3.4,5.3
NS(=O)(=O)c1ccc(CNC(=O)c2cc(-c3cccnc3)nc3ccc(Br)cc23)cc1,-4.8,0.8,-1.4,-4.7,0.8,-9.8
Cc1nnsc1C(=O)NNc1ccc(C(C)C)cc1,-0.8,21.1,4.8,10.2,-8.9,10.6
O=C(Nc1ccc(Oc2c(F)c(F)c(F)c(F)c2F)cc1)OC1CCN2Cc3ccccc3N=C12 (centres undefined),44.1*,-2.4,3.4,-1.9,7.1,101.7*
CN1C/C(=C/c2cccnc2)C(=O)/C(=C/c2cccnc2)C1,-8.5,x,10.9,27.5,x,43.5*
CN(c1ccccc1)S(=O)(=O)c1cccc(C(=O)NCCc2c[nH]c3ccccc23)c1,48.1*,8.8,-9.3,21.7,-0.1,-9.2
CCOC(=S)SCC(=O)Nc1nc(-c2ccc(Br)cc2)cs1,69.1*,17.5,1.8,-24.9,-2.5,11.2
Cc1cc(C)c2c(=O)n(CC(=O)Nc3cccc(Cl)c3C)sc2n1,1.6,-13.0,79.7*,11.6,1.6,-9.0
O=C(c1cc(-c2ccco2)on1)N1CCN(C(c2ccccc2)c2ccccc2)CC1,91.1*,20.1,16.6,17.7,-5.2,12.1
COc1ccc(C2=CC(=O)CC(c3ccc(F)cc3)C2)cc1 (centres undefined),39.5,-1.2,4.1,13.7,-7.4,-12.6
CCCCCCCCCCCCC/C=C/[C@@H](O)[C@@H](N)CO,10.2,21.7,15.9,66.7*,-5.0,24.9
CCOC(=O)c1c(CSC(=N)N)n(-c2ccc(C)cc2)c2cc(Br)c(OC(C)=O)cc12,-58.6,20.9,-8.1,41.6,23.4,45.4*
COc1cccc(NC(=O)Nc2ccc3nc(C)c(C)nc3c2)c1,5.5,2.8,1.4,2.5,2.4,6.6
COc1cc(NS(=O)(=O)c2ccc(NC(=S)Nc3ccccc3)cc2)nc(OC)n1,-2.0,5.6,-7.4,-1.8,9.4,9.6
C=CCn1c(Sc2ncc([N+](=O)[O-])s2)n[nH]c1=O,5.6,31.3,42.4*,56.3*,10.5,32.9
CC1CCCCC1=NNC(=O)c1ccccc1 (centres undefined),0.8,x,2.6,x,x,x
O=[N+]([O-])c1ccc(O)c(N=Cc2sc3ccccc3c2O)c1,35.2,x,20.0,53.5*,x,-6.8
Cc1cccc(-c2noc(-c3csc([C@@H]4C[C@H](O)[C@@H](CO)O4)n3)n2)c1,-5.9,x,-4.3,x,x,x
COc1cc(/C=C2\COC/C(=C\c3ccc(O)c(OC)c3)C2=O)ccc1O,15.2,44.2*,40.7*,56.0*,-9.2,27.9
CC(C)(C)OC(=O)C(Cc1ccc(OC(C)(C)C)cc1)NC(=O)CNC(=O)CNC(=O)OCc1ccccc1 (centres undefined),-6.7,4.9,-3.9,20.7,1.9,-7.1
COc1cccc(N2CCN(C(=O)CSc3ccc(F)cc3)CC2)c1,23.4,-13.1,0.5,-2.8,-1.4,0.2
